An excerpt weighted towards active compounds, which were near 2.2% of everything screened.
TRAIL sens C8 – viability loss with TRAIL in NB7+C8 cells, primary screen, TRAIL sensitizer project, cell-based, ATPlite luminescence. 1% of 360,000 active. inhibition (viability loss, TRAIL sensitization), % at 10 µM;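 active = compounds causing at least 50% loss of cell viability in the single-dose screen, relative to plate controls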
PPC-1+TRAIL kill – compounds killing PPC-1 cancer cells with TRAIL present, primary screen, TRAIL potentiator project, ATPLite luminescence, uHTS; PPC-1 cells + TRAIL, ATPLite viability luminescence; 0.41% of 220,000 active; cell killing (% activity), % at 4 µM or 5 µM;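 active = cell killing above 50% in the first pass at 4 µM, then a duplicate retest at 5 µM averaging 50% or more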
STAT3 inh – IL-6 driven STAT3 reporter inhibitors, primary screen, U3A cells, luciferase, luminescence, MLSCN library; inhibition, % at 5.5 µM; 0.89% of 190,000 active; IL-6 STAT3-luciferase reporter; host cell line lacks STAT1; AID 862, 2007;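 active = inhibition above the mean inhibition across all screened compounds plus 3 SD, cut at about 44% in these data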
FLuc act counter – FLuc activators, initial screening, artefact control for FLuc-dependent activation tests, biochemical, ATPlite luminescence. Luciferin 4-monooxygenase (Photinus pyralis), P08659. ATPlite luciferase biochemical, 10 min; 0 = ATP-free wells, 1 = DMSO control. activation factor at 10 µM. 200,000 tested, under 10 active. AID 1027, 2008;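 active = luciferase activation factor, scaled between plate controls, of at least 2 with compound at 10 µM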
Target sequence (P08659 whole entry, looked up): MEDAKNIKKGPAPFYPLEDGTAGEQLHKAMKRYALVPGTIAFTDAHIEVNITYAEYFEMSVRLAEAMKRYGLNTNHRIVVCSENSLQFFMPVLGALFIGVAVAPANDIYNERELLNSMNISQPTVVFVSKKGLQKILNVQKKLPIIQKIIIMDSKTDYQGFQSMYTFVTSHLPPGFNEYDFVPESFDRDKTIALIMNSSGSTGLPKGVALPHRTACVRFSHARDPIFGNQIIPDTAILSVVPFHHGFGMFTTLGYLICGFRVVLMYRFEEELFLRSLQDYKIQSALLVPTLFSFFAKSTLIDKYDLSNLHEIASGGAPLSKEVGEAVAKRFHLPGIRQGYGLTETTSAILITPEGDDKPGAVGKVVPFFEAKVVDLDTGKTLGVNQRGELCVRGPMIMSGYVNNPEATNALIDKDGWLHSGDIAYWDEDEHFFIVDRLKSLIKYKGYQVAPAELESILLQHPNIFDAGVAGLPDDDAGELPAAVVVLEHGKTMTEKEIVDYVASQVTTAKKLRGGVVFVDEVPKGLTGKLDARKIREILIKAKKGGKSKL
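Assay system: Luciferase/luciferin reagent mix; Medium: PBS as buffer for the ATP substrate; Dosing: test compounds dosed from 2 mM stocks in 100% DMSO; Times: 10 min, room temperature; Signal: luminescence from luciferase reaction; Read-out: luciferase activation; Controls: No-ATP low control, compound-free enzyme-plus-ATP high control.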
HSP90 inh – HSP90 inhibitors, primary screen, cell lysate, luminescence; AID 1789, 2009; Rabbit reticulocyte lysate, luciferase refolding luminescence, 3 h; 0.91% of 290,000 active; inhibition, % at 5.6 µM;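 active = inhibition above the screen-wide mean plus 3 SD, computed separately per campaign, cut at about 16% in these data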;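 also: inhibitors lower the luminescence because luciferase stays unfolded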
FLuc inh counter – firefly luciferase enzyme inhibitors, primary screen, artefact control for luciferase-based inhibitor screens, biochemical, luminescence, ATPLite; 1.5% of 200,000 active; inhibition, % at 10 µM; 10 min; AID 1006, 2008; Luciferin 4-monooxygenase (Photinus pyralis), P08659;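 active = inhibition above about 50% when tested at 10 µM, limit read from the data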
Hits are given with their value; . = inactive; / = not tested or not shown; ! = a repeat was not active.

SMILES | TRAIL sens C8 | PPC-1+TRAIL kill | STAT3 inh | FLuc act counter | HSP90 inh | FLuc inh counter
C(=N\Nc1ncnc2ccccc12)/c1ccccc1 | . | . | . | . | . | 73.8
COCOCCn1cc(CN2CCS(=O)(=O)N(Cc3ccc(-c4cccc(CO)c4)cc3)C(CC(C)C)C2=O)nn1 (configuration not stated) | . | / | / | / | / | /
COc1ccc(-n2c(C)cc(C(=O)Cn3nnc4ccccc4c3=O)c2C)cc1 | . | . | . | . | . | .
Cc1cc(N/N=C/c2ccc(O)c(C)c2O)nc(-c2ccccc2O)n1 | . | 64 | . | . | . | .
COc1cccc(-c2cn3nc4c(nc3n2)CCCC4)c1 | 53 | . | . | . | . | 68
C=C1CC(Cn2cc(Br)c(=O)[nH]c2=O)(c2ccc(-c3ccccc3)cc2)OC1=O (configuration not stated) | 94 | / | / | / | / | /
Cc1ccnc(NS(=O)(=O)c2ccc(NC(=O)C3C4C=CC(C4)C3C(=O)O)cc2)n1 (configuration not stated) | . | . | . | . | . | .
c1ccc(CNc2nc3ccccc3[nH]2)cc1 | . | . | . | . | . | 64
Cc1ccc2cc3cc(C(=O)N4CCCCC4C)oc3nc2c1 (configuration not stated) | . | . | . | . | . | 55
COc1ccc(C(=O)COC(=O)c2cccnc2Cl)c(OC)c1 | . | . | . | . | . | .
CCOC(=O)c1sc2nc(C)nc(NC3CCC(O)CC3)c2c1C (configuration not stated) | . | / | / | / | . | /
OC(c1cc(-c2cccc(Cl)c2)nc2ccccc12)C1CCCCN1 (configuration not stated) | 67 | / | / | / | / | /
C#CCN1C(=O)S/C(=C\c2ccc(-c3ccc(Cl)c(C(=O)O)c3)o2)C1=O | . | / | / | / | 23 | /
O=C(NCc1ccccc1)c1nc(S(=O)(=O)Cc2ccccc2)ncc1Cl | . | / | / | / | . | /
FC(F)(F)c1ccc(/C=N/NC(=S)NC2CCCCC2)cc1 | . | . | . | . | . | .
O=C(O)COc1ccc(/C=N/Nc2nc(Nc3ccccc3)nc(N3CCCCC3)n2)cc1 | . | . | . | . | . | 54.9
O=C(CCl)Nc1ccc(Oc2cnc3ccccc3n2)cc1 | 93 | . | . | . | . | .
CSc1ccc(C(=O)C2CCCN(C(=O)c3ccc4c(c3)no[n+]4[O-])C2)cc1 (configuration not stated) | . | . | / | / | . | /
COCCNc1nc(N2CCCCC2)c2cnn(C)c2n1 | . | / | / | / | . | /
CC(C)(C)CC(=O)Nc1cccc(-c2cn3cccnc3n2)c1 | . | . | . | . | . | 61.1
CC(C)(C)OC(=O)NCCCCCc1cn([C@@H](CO)C(=O)NCCCCCCCCCCC(=O)N2CCN(C(=O)OC(C)(C)C)CC2)nn1 | 59.8 | / | / | / | / | /
COc1ccc(N2C(=O)C(C)(C)C2c2c(O)ccc3ccccc23)cc1 (configuration not stated) | . | / | / | / | 17 | /
CC1(C)Oc2ccc(NC(=O)c3ccco3)cc2O1 | . | . | . | . | . | 63.4
Cc1cccc(N/C=C/C(=O)c2cccs2)c1C | 79 | 59 | . | . | . | 92
O=C(NCC1CCCO1)c1cccc(S(=O)(=O)Nc2ccc(SC(F)F)cc2)c1 (configuration not stated) | . | / | / | / | / | /
SMILES | TRAIL sens C8 | PPC-1+TRAIL kill | STAT3 inh | FLuc act counter | HSP90 inh | FLuc inh counter
O=c1c2c(nc3cc(-c4ccc(F)cc4)[nH]n13)CCC2 | . | . | . | . | . | 51
C/C(=N\Nc1nc2ccc(Cl)cc2o1)c1ccccc1 | . | . | / | / | . | /
CCC(C)c1c(NS(=O)(=O)c2ccc(C)cc2)o[nH]c1=O (configuration not stated) | . | / | / | / | / | /
COc1cccc(-c2cc3nc(-c4ccccc4)cc(=O)n3[nH]2)c1 | 41 | / | / | / | . | /
CN(C)c1ccc(S(=O)(=O)N2CCCCC2)cc1NC(=O)CCNC(=O)c1ccccc1Cl | . | / | / | / | / | /
CC[n+]1c(/C=C2/C=C(C)CC(C)(C)C2)sc2ccc(OC)cc21 | . | . | 58.2 | . | . | .
C(=N\Nc1nncc2ccccc12)/c1ccccc1 | 49.7 | . | / | / | . | /
CC(Cc1nnc(SCC(=O)O)n1N)c1ccccc1 (configuration not stated) | . | / | / | / | . | /
O=C(c1ccccc1)N1CCN(C(=S)NCc2ccc3c(c2)OCO3)CC1 | . | . | . | . | . | .
CCCCC[C@@H](C)N1C[C@H](COCc2ccccc2)Oc2cc(N3CC[C@H](N(C)C)C3)ccc2S1(=O)=O | 69 | / | / | / | / | /
COC1=CC(=O)OC(c2ccco2)C1 (configuration not stated) | . | / | / | / | / | /
C/C(=N\NC(=O)c1cc(C(C)C)[nH]n1)c1ccco1 | . | . | . | . | . | 79.0
Cc1ccc(NC(=O)CSc2nc3ccc(Nc4nc(N5CCOCC5)nc(N5CCOCC5)n4)cc3s2)cc1 | 55.2 | / | / | / | . | /
CCOc1ccc(NC(=O)c2nn(C)cc2Br)cc1 | . | . | . | . | . | 70
CN(C)C(=O)OCC1COc2ccccc2O1 (configuration not stated) | . | . | / | / | . | /
N#CCC(=O)Nc1ccc(C(=O)Nc2cccc(S(N)(=O)=O)c2)cc1 | . | . | / | / | . | /
Fc1ccc(/C=C/c2nnc(-c3cccs3)o2)cc1 | . | . | . | . | . | .
O=C(O)c1ccc(NC(CSCc2ccc(F)cc2)C(=O)O)c([N+](=O)[O-])c1 (configuration not stated) | . | . | . | . | . | .
O=C(CNS(=O)(=O)c1ccccc1)NCC(=O)N1CCCCC1 | . | / | / | / | . | /
CC[n+]1c(/C=C2\C=C(C)CC(C)(C)C2)sc2ccccc21 | . | . | 50.0 | . | . | .
Cc1c(C(C)C)c(=O)n(-c2ccc(S(=O)(=O)N3CCOCC3)cc2)n1C | . | . | . | . | . | .
Cc1nn(Cc2ccc(Cl)cc2Cl)c(C)c1NC(=O)CCl | 90 | . | . | . | . | .
c1ccc2c(c1)[nH]c1c(N3CCSCC3)ncnc12 | . | / | . | / | . | /
O=C1/C(=C/N(C(=O)c2ccco2)c2ccc(Cl)cc2)Sc2ccccc21 | 55 | . | . | . | 16 | 86
Cc1c(NC(=O)c2cccs2)cccc1NC(=O)c1cccs1 | . | / | / | / | . | /
O=C(/C=C/c1cccnc1)/C=C/c1cccnc1 | 51 | . | / | / | . | /
CC(=O)Nc1cc(C(=O)OCC(=O)c2ccc(Cl)cc2Cl)ccc1C | . | . | . | . | . | .
CC(C)C(=O)Nc1ccccc1C(=O)OCC(=O)c1ccc2c(c1)OCCO2 | . | . | . | . | . | 61.9
